In ChEMBL document CHEMBL5385869, “Novel 4-aminoquinolines: Synthesis, inhibition of the Mycobacterium tuberculosis enoyl-acyl carrier protein reductase, antitubercular activity, SAR, and preclinical evaluation” (Eur J Med Chem, 2023):
Converted amounts (≈) assume the structure as drawn. “And” between values parts separate entries of the source, which are not always exact repeats. Equal entries are not always repeated.

Tests used:
[1] = test system: Mycobacterium tuberculosis; assay: Antibacterial activity against MDR Mycobacterium tuberculosis clinical isolate PE-003 measured after 7 days by resazurin dye based assay; format: functional; settings: PE-003, 168 h, time 7 day
[2] = molecular target: T1, Enoyl-[acyl-carrier-protein] reductase [NADH] (Mycobacterium tuberculosis) (UniProt P9WGR1); assay: Binding affinity to recombinant Mycobacterium tuberculosis InhA assessed as gibbs free energy change at 2 mM in presence of NADH by Spectrofluorophotometry
T1 sequence (whole entry): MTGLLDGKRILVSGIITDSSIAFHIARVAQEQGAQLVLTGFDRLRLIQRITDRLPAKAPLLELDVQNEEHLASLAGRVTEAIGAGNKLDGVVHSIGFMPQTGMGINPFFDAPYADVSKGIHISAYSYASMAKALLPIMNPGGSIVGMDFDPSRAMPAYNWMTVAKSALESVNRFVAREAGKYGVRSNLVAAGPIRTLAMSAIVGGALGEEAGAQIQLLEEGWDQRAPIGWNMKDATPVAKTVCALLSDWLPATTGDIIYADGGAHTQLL

[3] = test system: Mycobacterium tuberculosis; assay: Antibacterial activity against pan-sensitive Mycobacterium tuberculosis H37Rv ATCC 27294 measured after 7 days by resazurin dye based assay; format: functional; settings: H37Rv ATCC 27294, 168 h, time 7 day
Outline: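 Resazurin reduction microplate assay (REMA) in Middlebrook 7H9 broth with 10% ADC and 5% DMSO. Compounds come from 2 mg/mL DMSO stocks and are 2-fold serially diluted, top concentration 0.08–40 μg/mL depending on solubility. MIC is the lowest concentration preventing the blue-to-pink colour change. Three independent experiments; the reported value is the modal or the highest value.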

[4] = molecular target: T1, Enoyl-[acyl-carrier-protein] reductase [NADH] (Mycobacterium tuberculosis); assay: Binding affinity to recombinant Mycobacterium tuberculosis InhA assessed as change in enthalpy at 2 mM in presence of NADH by Spectrofluorophotometry
[5] = molecular target: T1, Enoyl-[acyl-carrier-protein] reductase [NADH] (Mycobacterium tuberculosis); assay: Binding affinity to recombinant Mycobacterium tuberculosis InhA assessed as change in entropy at 2 mM in presence of NADH by Spectrofluorophotometry

For CCOC(=O)c1ccc2nc(C)cc(Nc3ccc(N4CCCCC4)cc3)c2c1, the MIC [1] was 2.5 µg/mL and 6.4 µM, the deltaG [2] was -7.1 kcal/mol and the MIC [3] was 12.8 µM (≈ 4.99 µg/mL). It also gave a deltaH [4] of -23.3 kcal/mol and a deltaS [5] of -54.5 cal/mol/K.
